Rows were chosen to be rich in hits. Some 1.3% of all compounds tested hit in one or more screens of this group.
RBBP9 inhibitor = human RBBP9 hydrolase inhibition | O75884 | inhibition, % at 7.94 µM | AID 1515 | 0.2% of 220,000 active | recombinant RBBP9, FP-Rh probe fluorescence polarization;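 active means inhibition above the campaign mean of all tested compounds plus 3 SD, cut at about 14% in these data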;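 further: plate controls were DMSO wells with RBBP9 for no effect and wells lacking RBBP9 protein for full effect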
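Test system – recombinant human RBBP9 · Input – RBBP9 2.5 µM in dispensing solution, pre-mixing · Medium – Tris buffer pH 8.0, NaCl, Pluronic · Schedule – preincubation 30 min plus labeling 45 min at 25 °C · Measured by – fluorescence polarization · Measure – % inhibition · Controls – DMSO and no-protein wells · Replicates – one well per compound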
LYPLA2 inh = counter-screen for PME1 inhibitors: inhibitors of human LYPLA2. O95372. recombinant LYPLA2, FP-Rh probe fluorescence polarization. 0.38% of 320,000 active. inhibition, % at 5.9 µM;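 active means inhibition above the screen-wide mean plus 3 SD, limit set per campaign, cut at about 26% in these data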;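 further: 0% = LYPLA2 with DMSO and 100% = wells lacking LYPLA2 enzyme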
PAD4 FP inh = blocks human protein arginine deiminase 4 | Q9UM07 | recombinant PAD4, RCA probe fluorescence polarization | inhibition, % at 6.36 µM | 0.41% of 330,000 active | AID 485272;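 active means percent inhibition above a cutoff equal to the mean of all tested compounds plus 3 SD, cut at about 15% in these data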;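 further: 0% = PAD4 with RCA probe and DMSO and 100% = probe without PAD4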
Target sequence (Q9UM07 whole entry, looked up): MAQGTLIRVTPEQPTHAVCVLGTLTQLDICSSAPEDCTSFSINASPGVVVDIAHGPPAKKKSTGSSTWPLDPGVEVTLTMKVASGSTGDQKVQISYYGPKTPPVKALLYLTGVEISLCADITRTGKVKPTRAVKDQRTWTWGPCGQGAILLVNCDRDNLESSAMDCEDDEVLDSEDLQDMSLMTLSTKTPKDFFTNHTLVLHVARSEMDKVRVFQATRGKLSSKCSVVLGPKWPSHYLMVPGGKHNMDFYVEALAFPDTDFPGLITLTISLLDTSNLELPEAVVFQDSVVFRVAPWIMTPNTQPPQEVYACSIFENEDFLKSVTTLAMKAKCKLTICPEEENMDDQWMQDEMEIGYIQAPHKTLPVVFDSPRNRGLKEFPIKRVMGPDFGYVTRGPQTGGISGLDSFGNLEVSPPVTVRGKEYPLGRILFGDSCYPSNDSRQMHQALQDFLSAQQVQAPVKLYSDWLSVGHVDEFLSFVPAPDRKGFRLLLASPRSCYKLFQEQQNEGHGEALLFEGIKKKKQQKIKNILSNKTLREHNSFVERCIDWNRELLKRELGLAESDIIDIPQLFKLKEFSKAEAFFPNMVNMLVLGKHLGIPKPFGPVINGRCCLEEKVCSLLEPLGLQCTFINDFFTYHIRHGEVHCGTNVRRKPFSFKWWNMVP
LYPLA1 inh = LYPLA1 (human) inhibition in PME1 counter-screen; O75608; recombinant LYPLA1, FP-Rh probe fluorescence polarization; inhibition, % at 5.9 µM; 0.16% of 320,000 active;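 active means inhibition above the mean of all tested compounds plus 3 SD, set per campaign, cut at about 14% in these data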;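 further: inhibitors block serine hydrolase probe labeling of LYPLA1 so polarization falls; 0% = enzyme with DMSO and 100% = wells lacking LYPLA1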
Fam108B inh = counter-screen for RBBP9 inhibitors: inhibitors of mouse Fam108B; recombinant Fam108B, FP-Rh probe fluorescence polarization; inhibition, % at 9.51 µM; 0.33% of 300,000 active; AID 1947;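 active means inhibition above the screen mean inhibition plus 3 SD, computed separately per campaign, cut at about 18% in these data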;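 further: inhibitors lower polarization as less probe binds the enzyme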
PME-1 inh = blocks human protein phosphatase methylesterase 1 | Q9Y570 | recombinant PME-1, FP-Rh probe fluorescence polarization | inhibition, % at 5.9 µM | 0.53% of 320,000 active | AID 2130;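 active means inhibition above the campaign mean of all compounds plus 3 SD, cut at about 26% in these data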;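 further: competitive labeling of PME-1 active site by serine hydrolase directed probe; 0% = PME-1 with DMSO and 100% = wells lacking PME-1 enzyme; inhibitors block probe labeling so polarization falls and inhibition rises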
PAD4 confirm = confirmation of human PAD4 inhibitors; recombinant PAD4, RCA probe fluorescence polarization; shares compounds with PAD4 FP inh; AID 488796; 28% of 1,200 active; inhibition, % at 6.36 µM;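 active means mean inhibition across replicates above the hit cutoff set by the earlier primary screen, cut at about 15% in these data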;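 further: inhibitors block active-site labeling by the probe so polarization falls; 0% = PAD4 with probe and DMSO and 100% = probe without PAD4 enzyme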
An asterisk follows results filed as active; . = not tested or not shown.

SMILES	RBBP9 inhibitor	LYPLA2 inh	PAD4 FP inh	LYPLA1 inh	Fam108B inh	PME-1 inh	PAD4 confirm
O=C(Nc1cccc(S(=O)(=O)NC2=NCCC2)c1)c1ccc(=O)[nH]c1	.	1	3	0	.	-1	.
O=C(Nc1ccc(Nc2ccccc2)cc1)c1ccccc1	.	-4	46*	-1	5	3	0
CC1(OC(=O)C2CCCC2)C(=O)C=C2C=C(c3ccsc3)N(Cc3ccccc3)C=C2C1=O (configuration not stated)	.	10	-9	3	0	1	.
Cc1cccc(NS(=O)(=O)c2ccc3c(c2)CCC(=O)N3)c1	.	4	-5	0	0	-1	.
Cc1cc(NC(=O)CCC(=O)N(c2ccccc2)C(C(=O)NC2CCCC2)c2ccccc2F)no1 (configuration not stated)	.	-3	19*	-3	2	5	2
Cc1noc(NS(=O)(=O)c2ccc(NC(=O)c3cc(=O)c4ccccc4o3)cc2)c1C	.	4	-1	2	2	-2	.
CCN(CC)S(=O)(=O)c1ccc(N=NC2=C(O)CCCC2=O)cc1	-1	2	168*	-4	-1	-4	4
CCOC(=O)C(Nc1ccc2ccccc2c1)C(=O)OCC	4	-1	21*	1	5	16	-1
Cc1nonc1OC(C)CNc1ccc([N+](=O)[O-])cc1 (configuration not stated)	-10	4	56*	-1	1	3	6
CCN(C(=O)COC(=O)c1cc(-c2cccc3ccccc23)nc2ccccc12)C1CCS(=O)(=O)C1 (configuration not stated)	-11	4	24*	5	5	14	12
CC1(C)CC(=O)C(C=Nc2ccc(N)cc2)=C(O)C1	6	5	40*	-2	4	8	5
O=C1CCCC/C1=C\Nc1ccc(O)cc1	10	9	43*	5	2	4	5
CC/C(=N/NC(=O)c1ccc(Br)cc1)c1ccc(OCCN2CCOCC2)cc1	1	11	-2	-1	1	4	.
O=C1NC2=C(CCc3ccccc32)C(c2ccccc2)N1 (configuration not stated)	-7	1	27*	0	11	-15	2
CCc1cccc(NS(=O)(=O)c2ccc3c(c2)CCC(=O)N3)c1	6	-9	16*	-5	2	-2	-4
CNCc1ccccc1Sc1cccc(O)c1	-5	7	2	3	0	-2	.
CC(C)c1ccc(N2C(=O)CSC23C(=O)N2CCCc4cccc3c42)cc1 (configuration not stated)	-4	2	15*	1	-3	4	20*
COc1ccc(C(=O)CSc2nnc(NC(=O)C3CC(=O)N(c4ccccc4C)C3)s2)cc1 (configuration not stated)	-17	3	-9	-2	0	-6	.
CCn1c(N)c(C(=O)NCc2cccnc2)sc1=S	0	1	-3	3	-4	1	.
CCOc1ncccc1C(=O)OCC(=O)Nc1nnc(-c2ccccc2)o1	.	-5	0	0	0	1	.
CCCCn1c(NS(=O)(=O)c2ccc(C)cc2)c(S(=O)(=O)c2ccccc2)c2nc3ccccc3nc21	0	-6	36*	-4	1	5	-7
COC(=O)c1sccc1NC(=S)N1CCN(c2ccccc2F)CC1	-7	5	4	1	2	-4	.
O=C(O)c1ccc(S(=O)(=O)c2ccc3c(c2)C(=O)N(c2ccc(O)cc2)C3=O)cc1	0	4	62*	1	-3	0	4
CCOC(=O)c1ccc(S(=O)(=O)Nc2nc3cc(S(=O)(=O)NC4=NCCCCC4)ccc3s2)cc1	-9	2	29*	1	-1	0	26*
Cc1cc2ccccc2c(=O)[nH]1	-5	0	-5	0	-2	-2	.
SMILES	RBBP9 inhibitor	LYPLA2 inh	PAD4 FP inh	LYPLA1 inh	Fam108B inh	PME-1 inh	PAD4 confirm
CCn1cc(CCC(=O)NCCN2CCOCC2)c2ccccc21	.	6	1	3	5	-4	.
O=C(Nc1cccc([N+](=O)[O-])c1)c1cccc(C(=O)Nc2cccc([N+](=O)[O-])c2)c1	-5	-2	-4	-4	-2	1	.
Cc1ccccc1NC(=O)Cn1nnc2sc3c(c2c1=O)CC(C)(C)OC3	-9	22	3	-2	1	-2	.
Cc1ccc(CNC(=O)c2ccc3c(=O)[nH]c4c(C(=O)NCC5CCCO5)sc(=S)n4c3c2)cc1 (configuration not stated)	1	7	-3	1	17	16	.
COC(=O)c1cc2c(C)nn(-c3ccccc3)c2s1	1	-2	2	-2	-3	7	.
Cc1nnc(Nc2ccc(F)cc2)c2ccccc12	.	2	3	1	3	-1	.
CCOc1ccc(N(CC(=O)NC2CCCCC2)C(=O)CCC(=O)Nc2ccccn2)cc1	.	-3	5	-2	-1	-4	.
CCc1ccc(OCCNC(=O)c2ccco2)cc1	.	7	0	2	-4	3	.
O=c1c2cc(N3CCOCC3)ccc2[nH]c(=S)n1Cc1ccccc1Cl	0	0	-1	2	1	2	.
COc1ccc(CCN2CC(C(=O)N3CCSCC3)CCC2=O)cc1 (configuration not stated)	.	3	1	1	-1	2	.
CC(=O)N1N=C(c2ccc(Cl)cc2)CC1c1ccco1 (configuration not stated)	1	5	3	0	2	-2	.
O=C(CN1c2cccc3cccc(c23)S1(=O)=O)Nc1ccc(S(=O)(=O)N2CCOCC2)cc1	-5	5	17*	-5	7	3	32*
CCc1ccc(NC2CC(=O)N(CCc3ccc(OC)c(OC)c3)C2=O)cc1 (configuration not stated)	-9	9	-3	0	0	4	.
Oc1c(Br)cc(Br)cc1/C=N/n1c(-c2ccccc2)n[nH]c1=S	.	-1	1	-1	-2	-3	.
CN(C)C(CNC(=O)c1cc2ccccc2o1)c1ccco1 (configuration not stated)	.	.	88*	.	.	.	3
O=C1C(Cl)=C(NCCCO)C(=O)c2ccccc21	1	0	-11	2	0	6	.
CN1CCN(c2nc3nonc3nc2N2CCN(C)CC2)CC1	4	6	21*	6	5	2	6
CCN(Cc1nc(-c2ccc(OC)c(OC)c2)no1)C(=O)c1ccoc1C	.	1	2	-3	-3	6	.
Nc1ccc(N2CCN(CCCCN3C(=O)C4CCCN4C3=O)CC2)cc1 (configuration not stated)	5	29*	65*	7	-1	9	8
CC1Cc2ccccc2N1C(=O)CSc1nn2c(=O)c(C(C)(C)C)nnc2s1 (configuration not stated)	-3	3	15*	-5	-5	-11	8
Cc1ccccc1/C=N/Nc1nc2ccccc2[nH]1	-3	1	1	1	5	-40	.
Cc1cccc(C)c1NC(=O)CN1CCN(C(=O)CNC(=O)c2ccc(N3CCCC3=O)cc2)CC1	.	1	1	-2	.	-4	.
